The assay addresses T1, 1,25-dihydroxyvitamin D(3) 24-hydroxylase, mitochondrial (Rattus norvegicus, UniProt Q09128).
T1 sequence (Q09128 whole entry): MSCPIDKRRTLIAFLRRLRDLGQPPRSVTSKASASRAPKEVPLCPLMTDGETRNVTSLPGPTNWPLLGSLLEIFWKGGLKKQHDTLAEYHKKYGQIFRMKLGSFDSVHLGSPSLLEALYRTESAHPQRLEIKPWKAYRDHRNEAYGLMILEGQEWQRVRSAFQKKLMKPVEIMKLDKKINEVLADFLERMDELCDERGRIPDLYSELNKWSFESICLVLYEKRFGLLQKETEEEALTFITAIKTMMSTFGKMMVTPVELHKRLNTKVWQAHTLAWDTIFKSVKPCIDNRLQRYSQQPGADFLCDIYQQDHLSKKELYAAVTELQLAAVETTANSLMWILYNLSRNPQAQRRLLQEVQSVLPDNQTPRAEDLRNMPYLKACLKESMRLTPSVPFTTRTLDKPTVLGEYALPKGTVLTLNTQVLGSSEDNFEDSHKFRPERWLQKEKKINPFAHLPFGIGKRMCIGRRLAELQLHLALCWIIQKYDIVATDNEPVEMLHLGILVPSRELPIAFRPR
Description: Inhibitory activity against 25-hydroxyvitamin D3 24-hydroxylase of rat kidney mitochondria. The method in brief:
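Substrate was [26,27-methyl-3H]-25-hydroxyvitamin D3, taken from a stock of labelled plus unlabelled 25 µM 25(OH)D3 holding 5 µCi/mL. It was incubated with NADPH and inhibitor at varying concentrations (in acetonitrile) in phosphate buffer pH 7.4, shaking at 37 °C for 30 min. Metabolites were extracted with ethyl acetate and analysed by HPLC with online radioactivity detection, quantified by peak area. Results are % inhibition relative to an acetonitrile control.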
In the case of `COc1ccc2c(c1)CCC(Cc1ccc(O)cc1)C2` (stereo not drawn), the IC50 amounted to 2.6 µM.

In turn, `COc1ccc2c(c1)CCC(Cc1ccc(O)cc1)C2=O` (stereo not drawn) showed an IC50 of 3.5 µM.

As to `COc1ccc2c(c1)CCC(Cc1cc(C(F)(F)F)ccc1C(F)(F)F)C2=O` (stereo not drawn), the IC50 is 4.5 µM.

In turn, `O=C1c2ccc(O)cc2CCC1Cc1ccc(-c2ccccc2)cc1` (stereo not drawn) yielded an IC50 of more than 20 µM.

For `COc1ccc2c(c1)CC/C(=C\c1cccc(N(C)C)c1)C2=O`, the IC50 is more than 100 µM.

`O=C1c2ccc(O)cc2CCC1Cc1ccc(O)cc1` (stereo not drawn) yielded an IC50 of 8.9 µM.

For the compound `O=C1/C(=C/c2ccc(-c3ccccc3)cc2)CCc2cc(O)ccc21`, the IC50 was more than 100 µM.

`O=C1/C(=C/c2ccc(O)cc2)CCc2cc(O)ccc21` displayed an IC50 of more than 20 µM.

`COc1ccc2c(c1)CC/C(=C\c1ccccc1C)C2=O` registered an IC50 of more than 20 µM.

As for `O=C1/C(=C/c2ccccc2-c2ccccc2)CCc2cc(O)ccc21`, the IC50 is more than 100 µM.

`O=C1c2ccc(O)cc2CCC1Cc1ccccc1-c1ccccc1` (stereo not drawn) returned a 50% inhibitory concentration (IC50) of 2.1 µM.

`CN(C)c1ccc(CC2CCc3cc(O)ccc3C2=O)cc1` (stereo not drawn): 18 µM corresponded to half-maximal inhibition (IC50).

As for `COc1ccc2c(c1)CCC(Cc1ccccc1C)C2=O` (stereo not drawn), it took 0.9 µM to reach half-maximal inhibition (IC50).

For the compound `COc1ccc2c(c1)CC/C(=C\c1ccccc1Br)C2=O`, the IC50 was 100 µM.

As for `COc1ccc2c(c1)CC/C(=C\c1cc(C(F)(F)F)ccc1C(F)(F)F)C2=O`, the IC50 is more than 100 µM.

Consider `CN(C)c1ccc(/C=C2\CCc3cc(O)ccc3C2=O)cc1`, for which the IC50 is more than 100 µM.

Regarding `COc1ccc2c(c1)CC/C(=C\c1ccc(O)cc1)C2=O`, the 50% inhibitory concentration (IC50) was more than 20 µM.

Take `CC(=O)N1CCN(c2ccc(OC[C@H]3CO[C@](Cn4ccnc4)(c4ccc(Cl)cc4Cl)O3)cc2)CC1` [KETOCONAZOLE]: the IC50 came out at 20 µM.

Values taken from ChEMBL document CHEMBL1138633, “Synthesis and CYP24 inhibitory activity of 2-substituted-3,4-dihydro-2H-naphthalen-1-one (tetralone) derivatives” (Bioorg Med Chem Lett, 2004).
